Data: ChEMBL document CHEMBL1124397, “A novel class of "GABAergic" agents: 1-aryl-3-(aminoalkylidene)oxindoles” (J Med Chem, 1989)

How the values were obtained:
[1] = biological target: GABA-A receptor; anion channel (Rattus norvegicus) (UniProt O09028+P15431+P18506+P18508+P19969+P20236+P23574+P23576+P28471+P28473+P30191+P62813+P63079+P63138+Q91ZM7+Q9ES14); assay: Antagonism of mercaptopropionic acid (MPA) induced convulsions in mouse; format: functional, organism-based
[2] = system: P23576; assay: Administered at a dose 320 umol/kg intraperitoneally before [3H]Flunitrazepam ([3H]-FNP) in mouse brain expressed as percent of control; format: functional, tissue-based
P23576, sequence (P23576 whole entry): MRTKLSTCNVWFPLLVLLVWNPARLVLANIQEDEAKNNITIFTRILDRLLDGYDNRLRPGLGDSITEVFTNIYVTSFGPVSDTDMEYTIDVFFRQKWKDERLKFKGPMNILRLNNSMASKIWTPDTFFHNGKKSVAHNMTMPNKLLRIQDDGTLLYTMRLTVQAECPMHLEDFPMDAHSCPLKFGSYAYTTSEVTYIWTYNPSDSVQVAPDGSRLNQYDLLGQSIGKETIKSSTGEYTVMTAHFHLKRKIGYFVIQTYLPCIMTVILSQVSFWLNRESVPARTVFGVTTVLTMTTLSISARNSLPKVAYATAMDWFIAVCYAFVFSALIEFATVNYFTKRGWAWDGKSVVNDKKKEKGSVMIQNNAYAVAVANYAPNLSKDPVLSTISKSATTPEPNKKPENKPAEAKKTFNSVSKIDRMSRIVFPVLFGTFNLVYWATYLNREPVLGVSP
Summary of the method: (§1)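 Mice in groups of five received test compound or vehicle ip 1 h before 200 μCi/kg [3H]FNP iv and were killed 20 min later. Brains were homogenized in 40 volumes of ice-cold 50 mM Tris-HCl pH 7.7. Triplicate 1.0-mL samples were filtered on glass fiber, washed with cold buffer and counted. Bound FNP is given as % of vehicle-treated mice.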

[3] = system: Mus musculus; assay: Activity tested to antagonise cyclic GMP after administration of isoniazid in mouse brain; format: functional
[4] = system: Mus musculus; assay: Activity to antagonise mercaptopropionic acid (MPA) induced convulsions in mouse after subcutaneous administration; format: functional; details: sc
Summary of the method: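 Male Swiss CD mice (17–21 g), fasted 18 h, in groups of five. […] One hour later MPA 32 mg/kg ip. Protection meant no convulsions during 10 min of observation.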

[5] = system: Mus musculus; assay: (§2) Toxicity was measured in mouse by intraperitoneal administration; format: organism-based; details: in vivo, ip
Summary of the method: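 Mice were dosed intraperitoneally and observed for 7 days after drug administration to estimate the LD50.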

[6] = Ability to displace [3H]flunitrazepam ([3H]-FNP) binding to mouse brain after intraperitoneal administration at a dose 320 umol/kg; format: functional, organism-based; details: at 320 µmol/kg
Summary of the method: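 Mice in groups of five got test agent or vehicle ip 1 h before iv [3H]FNP at 200 μCi/kg, then were killed 20 min later by cervical dislocation. Brains were frozen and homogenized in 40 volumes of ice-cold 50 mM Tris-HCl pH 7.7. Triplicate samples were filtered on glass fiber, washed with cold buffer and counted. Bound label is expressed as % of vehicle-treated mice.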

[7] = as §2; details: in vivo, ip
Summary of the method: (§3)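 Mouse LD50 in mg/kg after sc or ip dosing, by the route named in each line.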

[8] = Toxicity measured in mouse by subcutaneous administration; format: organism-based; details: in vivo, sc; summary of the method: as §3
[9] = system: Mus musculus; assay: Ability to displace [3H]Flunitrazepam ([3H]-FNP) binding to mouse brain after intraperitoneal administration at a dose […]; format: functional
[10] = system: Mus musculus; assay: Activity to antagonise cyclic GMP after administration of isoniazid in mouse brain; value ranges from 1-3.2; format: functional
[11] = system: Mus musculus; assay: Compound was tested for enhancement of [3H]Flunitrazepam ([3H]FNP) binding to mouse brain after intraperitoneal administration at a dose of 1000uM/kg, expressed as percent of control; format: functional
Summary of the method: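 Groups of five mice got the test compound or vehicle ip at the stated dose, 1 h (60 min) before iv [3H]FNP at 200 μCi/kg. Mice were killed by cervical dislocation 20 min after [3H]FNP. Brains were frozen, weighed and homogenized in 40 volumes ice-cold 50 mM Tris-HCl pH 7.7. Triplicate 1.0-mL samples were filtered on glass fiber and washed with cold buffer. Bound radioactivity was counted and expressed as % of vehicle-treated mice.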

[12] = system: Mus musculus; assay: Activity to antagonise cyclic GMP after administration of isoniazid in mouse brain; value ranges from 3.2-10; format: functional
[13] = system: Mus musculus; assay: Compound was tested for enhancement of [3H]Flunitrazepam ([3H]FNP) binding to mouse brain after intraperitoneal administration at a dose 10uM/kg, expressed as percent of control; format: functional; summary of the method: as §1
[14] = Toxicity was measured in mouse by intraperitoneal administration; value ranges from 32-100; details: in vivo, ip; summary of the method: as §3
[15] = system: Mus musculus; assay: Compound was tested for enhancement of [3H]flunitrazepam ([3H]-FNP) binding to mouse brain after intraperitoneal administration at a dose 3.2uM/kg, expressed as percent of control; format: functional; summary of the method: as §1
[16] = system: Mus musculus; assay: Compound was tested for enhancement of [3H]Flunitrazepam ([3H]FNP) binding to mouse brain after intraperitoneal administration at a dose 32uM/kg, expressed as percent of control; format: functional; summary of the method: as §1
[17] = Toxicity was measured in mouse by intraperitoneal administration; value ranges from 3.2-10; details: in vivo, ip; summary of the method: as §3

Row | Structure (SMILES) | ED50 [1] [mg/kg] | Control [2] [%] | [3H]flunitrazepam binding [6] [%] | other results
1 | CN1CCC/C1=C1/C(=O)N(c2ccccc2)c2cccc(Cl)c21 | > 100 | 190 | – | –
2 | CN1CCC/C1=C1/C(=O)N(c2cccc(C#N)c2)c2ccccc21 | > 100 | 121 | – | –
3 | C/C(=C1/C(=O)N(c2cccc(Cl)c2)c2ccccc21)N(C)C | 13.3 | – | – | ED50 [3]: 1 mg/kg
4 | CCCCNc1c(C(=O)OCC)c(C)nc2c1cnn2CC [TRACAZOLATE] | – | – | – | ED50 [3]: ~3 mg/kg; ED50 [4]: > 100 mg/kg; ED50 [5]: > 1000 mg/kg
5 | CN1CCC/C1=C1/C(=O)N(c2cccc(Cl)c2)c2cc(Cl)ccc21 | > 100 | 189 | – | –
6 | CN1CCCC/C1=C1/C(=O)N(c2cccc(Cl)c2)c2ccccc21 | > 100 | 135 | – | –
7 | CN(/C=C1\C(=O)N(c2cccc(Cl)c2)c2ccccc21)Cc1ccccc1 | > 100 | 135 | – | –
8 | Oc1c(C2=NCCCCC2)c2ccccc2n1-c1cccc(Cl)c1 | > 100 | 138 | – | –
9 | CC(=N)c1c(O)n(-c2cccc(Cl)c2)c2ccccc12 | > 100 | – | 103 | –
10 | CN(C)C(=O)c1cccc(N2C(=O)/C(=C3/CCCN3C)c3ccccc32)c1 | > 100 | 164 | – | –
11 | N=Cc1c(O)n(-c2cccc(Cl)c2)c2ccccc12 | 22.1 | – | 134 | –
12 | O=C1/C(=C\N2CCCCC2)c2ccccc2N1c1cccc(Cl)c1 | > 56 | – | 131 | –
13 | COc1ccc(N2C(=O)/C(=C3/CCCN3C)c3ccccc32)cc1F | 5.6 | 225 | – | –
14 | NC(=O)CCC/N=C(\c1ccc(Cl)cc1)c1cc(F)ccc1O [PROGABIDE] | > 100 | – | – | ED50 [3]: < 32 mg/kg; LD50 [7]: ~1000 mg/kg; LD50 [8]: > 1000 mg/kg
15 | O=C1/C(=C\n2ccnc2)c2ccccc2N1c1cccc(Cl)c1 | > 100 | 139 | – | –
16 | CN1C(=O)CN=C(c2ccccc2)c2cc(Cl)ccc21 [DIAZEPAM] | 0.7 | – | – | ED50 [3]: < 0.9 mg/kg; Control [9]: 66%
17 | COc1ccc(N2C(=O)/C(=C(/C)N(C)C)c3ccccc32)cc1F | > 100 | – | 157 | –
18 | CN(C)/C=C1\C(=O)N(c2cccc(Cl)c2)c2ccccc21 | 26.1 | – | – | ED50 [10]: 1 mg/kg
19 | CCCC(CCC)C(=O)[O-].[Na+] [VALPROATE SODIUM] | 212 | – | – | Control [11]: 128%; LD50 [7]: > 1000 mg/kg; LD50 [8]: > 1000 mg/kg
20 | COc1ccc(N2C(=O)/C(=C\N(C)C)c3ccccc32)cc1OC | > 100 | – | 138 | ED50 [3]: < 10 mg/kg
21 | O=C1/C(=C2/CCCN2c2ccccc2)c2ccccc2N1c1cccc(Cl)c1 | > 100 | 125 | – | –
22 | CN1CCC/C1=C1/C(=O)N(c2ccccc2)c2ccccc21 | > 100 | 143 | – | –

Row | Structure (SMILES) | ED50 [1] [mg/kg] | Control [2] [%] | [3H]flunitrazepam binding [6] [%] | other results
23 | CN(C)/C=C1\C(=O)N(c2cc(Cl)ccc2Cl)c2ccccc21 | > 100 | – | 147 | ED50 [3]: ~10 mg/kg
24 | CN(/C=C1\C(=O)N(c2cccc(Cl)c2)c2ccccc21)c1ccccc1 | > 100 | – | 133 | –
25 | CN(C)/C=C1\C(=O)N(c2ccccc2Cl)c2ccccc21 | > 100 | – | – | ED50 [12]: 3.2 mg/kg
26 | C/C(=C1/C(=O)N(c2ccccc2)c2cc(Cl)ccc21)N1CCCC1 | > 56 | – | 213 | –
27 | COc1ccc(N2C(=O)/C(=C3/CCCN3C)c3ccccc32)cc1Cl | – | 220 | – | Control [13]: 128%; ED50 [4]: 3.6 mg/kg; LD50 [14]: 32 mg/kg; Control [15]: 115%; LD50 [8]: ≥ 320 mg/kg; Control [16]: 159%
28 | COc1ccc(N2C(=O)/C(=C\N(C)C)c3ccccc32)cc1Cl | 7.2 | – | 244 | –
29 | COc1ccc(N2C(=O)/C(=C\N(C)C)c3ccccc32)cc1 | 48.2 | – | 153 | –
30 | O=C1/C(=C2/CCCN2Cc2ccc(Cl)cc2)c2ccccc2N1c1cccc(Cl)c1 | > 100 | 131 | – | –
31 | CN(C)/C=C1\C(=O)N(c2cc(Cl)cc(Cl)c2)c2ccccc21 | > 100 | – | 153 | –
32 | C/N=C\c1c(O)n(-c2cccc(Cl)c2)c2ccccc12 | > 100 | – | 119 | –
33 | COc1ccc(Cl)cc1N1C(=O)/C(=C\N(C)C)c2ccccc21 | > 100 | – | 149 | –
34 | NCc1cc(O)no1 [MUSCIMOL] | – | – | – | ED50 [3]: 1.5 mg/kg; ED50 [4]: 0.7 mg/kg; LD50 [8]: 4.2 mg/kg; LD50 [17]: 3.2 mg/kg
35 | CN(C)/C=C1\C(=O)N(c2cccc([N+](=O)[O-])c2)c2ccccc21 | > 100 | – | 171 | –
36 | COc1ccc(N2C(=O)/C(=C\N(C)C)c3ccccc32)cc1F | 6.6 | – | 194 | –
37 | Cc1cccc(N2C(=O)/C(=C\N(C)C)c3ccccc32)c1 | 14.1 | – | 184 | –
38 | CCN1CCC/C1=C1/C(=O)N(c2cccc(Cl)c2)c2ccccc21 | > 100 | 164 | – | –
39 | CN1CCC/C1=C1/C(=O)N(c2ccccc2)c2cc(Cl)ccc21 | > 100 | 158 | – | –
40 | CN1CCC/C1=C1/C(=O)N(c2ccc(Cl)cc2)c2ccccc21 | > 56 | 127 | – | –
41 | COc1cccc(N2C(=O)/C(=C\N(C)C)c3ccccc32)c1 | 27.9 | – | 217 | ED50 [3]: < 10 mg/kg
42 | O=C1/C(=C2/CCCN2Cc2ccccc2)c2ccccc2N1c1cccc(Cl)c1 | > 100 | 149 | – | –
43 | CN(C)/C=C1\C(=O)N(c2cccc(C(F)(F)F)c2)c2ccccc21 | 22.2 | – | 131 | –
